This passage reports inhibition results from ChEMBL document CHEMBL2375275, “Design and synthesis of novel chromenone derivatives as interleukin-5 inhibitors” (Bioorg Med Chem, 2013).

The structures appear in SMILES notation.

The target in the assay is T1, Interleukin-5 (Mus musculus) (UniProt P04401).
T1 sequence (whole entry): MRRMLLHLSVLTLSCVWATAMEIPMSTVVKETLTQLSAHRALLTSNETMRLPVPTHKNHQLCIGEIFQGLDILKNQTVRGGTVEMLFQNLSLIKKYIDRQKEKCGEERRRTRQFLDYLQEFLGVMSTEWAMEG
Put plainly: Inhibition interleukin-5 in mouse Y16 cells at 30 uM after 48 hrs by WST-1 assay. The class given is cell-based. Put shortly:
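IL-5-dependent pro-B Y16 cells stimulated with 3 U/mL mIL-5 and incubated 48 h with or without sample; cell metabolism read by WST-1 as proliferation index.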
A general note: Formazan colour is commonly taken as a measure of viable cells.
The term inhibition denotes the percentage by which the read-out fell short of the control. High values mean a response far below the control, low ones a response near the control. Turning to `COc1ccc(C(O)CCc2coc3cccc(OCC4CCCCC4)c3c2=O)cc1` (centres undefined), the inhibition came out at 94%.

`O=c1c(CCC(O)c2ccc(F)cc2)coc2cccc(OCC3CCCCC3)c12` (centres undefined) returned an inhibition of 94%.

Compound `O=C(CCc1coc2cccc(OCC3CCCCC3)c2c1=O)c1ccccc1` came in with an inhibition of 12.3%.

In the case of `Cc1ccc(C(=O)CCc2coc3cccc(OCC4CCCCC4)c3c2=O)cc1`, the inhibition came to 70%.

As for `O=c1c(CCC(O)c2ccccc2)coc2cccc(OCC3CCCCC3)c12` (centres undefined), the inhibition came out at 94%.

Take `N#Cc1ccc(C(=O)CCc2coc3cccc(OCC4CCCCC4)c3c2=O)cc1`: the inhibition came to 93%.

In the case of `Cc1ccc(C(O)CCc2coc3cccc(OCC4CCCCC4)c3c2=O)cc1` (centres undefined), the inhibition worked out at 13.5%.

In the case of `O=c1c(CCC(O)c2ccc3ccccc3c2)coc2cccc(OCC3CCCCC3)c12` (centres undefined), the inhibition came to 86%.

The compound `O=C(CCc1coc2cccc(OCC3CCCCC3)c2c1=O)c1ccc(C(F)(F)F)cc1` gave an inhibition of 5.3%.

As for `CC(C)(C)c1ccc(C(O)CCc2coc3cccc(OCC4CCCCC4)c3c2=O)cc1` (centres undefined), the inhibition is 6.6%.

On to `O=c1c(CCC(O)c2ccc(O)cc2)coc2cccc(OCC3CCCCC3)c12` (centres undefined), for which the inhibition amounted to 94%.

The compound `O=c1c(CCC(O)c2ccc(Cl)c(Cl)c2)coc2cccc(OCC3CCCCC3)c12` (centres undefined) returned an inhibition of 94%.

Consider `COc1ccc(C(=O)CCc2coc3cccc(OCC4CCCCC4)c3c2=O)cc1`, for which the inhibition stood at 91%.

On to `O=C(CCc1coc2cccc(OCC3CCCCC3)c2c1=O)c1ccc(Cl)c(Cl)c1`, for which the inhibition stood at 68%.

`O=C(CCc1coc2cccc(OCC3CCCCC3)c2c1=O)c1ccc2ccccc2c1`: the inhibition came out at 10%.

In turn, `CC(C)(C)c1ccc(C(=O)CCc2coc3cccc(OCC4CCCCC4)c3c2=O)cc1` came in with an inhibition of 6.7%.

Compound `O=C(CCc1coc2cccc(OCC3CCCCC3)c2c1=O)c1ccc(O)cc1` registered an inhibition of 80%.

With `O=c1c(CCC(O)c2ccc(C(F)(F)F)cc2)coc2cccc(OCC3CCCCC3)c12` (centres undefined), the inhibition was determined as 55%.

For the compound `O=c1c(CCC(O)c2ccc(Cl)cc2)coc2cccc(OCC3CCCCC3)c12` (centres undefined), the inhibition stood at 94%.

`O=C(CCc1coc2cccc(OCC3CCCCC3)c2c1=O)c1ccc(Cl)cc1` came in with an inhibition of 94%.

In the case of `O=C(CCc1coc2cccc(OCC3CCCCC3)c2c1=O)c1ccc(F)cc1`, the inhibition amounted to 93%.

`N#Cc1ccc(C(O)CCc2coc3cccc(OCC4CCCCC4)c3c2=O)cc1` (centres undefined) registered an inhibition of 94%.

As for `COc1ccc(C(=O)CCC2COc3cccc(OCC4CCCCC4)c3C2=O)cc1` (centres undefined), the inhibition was found to be 34%.

Compound `O=C(CCC1COc2cccc(OCC3CCCCC3)c2C1=O)c1ccc(Cl)c(Cl)c1` (centres undefined) registered an inhibition of 40%.
